Laboratory results from ChEMBL document CHEMBL1141679, “Design, synthesis, biochemical, and biological evaluation of nitrogen-containing trifluoro structural modifications of combretastatin A-4” (Bioorg Med Chem Lett, 2008).
In brackets after ≈: the same amount, converted by molar mass.

Key:
[1] = Inhibition of calf brain tubulin polymerization; design: species or system Bos taurus
How it was run: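 Tubulin was purified from calf brain. Assembly was followed by turbidity at 350 nm. IC50 was obtained by nonlinear regression of the data.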

NCI-H460 = experiment: Cytotoxicity against human NCI-H460 cells after 48 hrs by SRB assay; format: functional; details: NCI-H460, 48 h
How it was run: (§1)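 Cells were seeded in culture medium with 5% fetal bovine serum and incubated 24 h, then serial dilutions of compound were added. After 48 h, cells were fixed with trichloroacetic acid and stained with sulforhodamine B, and optical density was read on a plate reader. GI50 is the concentration giving a 50% reduction in net protein increase, calculated from optical density.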

DU-145 = experiment: Cytotoxicity against human DU145 cells after 48 hrs by SRB assay; format: functional; details: DU-145, 48 h; how it was run: as §1

Row | Structure (SMILES) | IC50 [1] [nM] | GI50 (NCI-H460) [µg/mL] | GI50 (DU-145) [µg/mL]
1 | COc1ccc(/C=C\c2cc(F)c(F)c(F)c2)cc1O | 4500 | 0.2 (≈ 0.714 µM) | 0.04 (≈ 0.143 µM)
2 | COc1ccc(/C=C\c2cc(OC)c(OC)c(OC)c2)c(N)c1 | 1400 | 0.0012 (≈ 0.00381 µM) | 0.0016 (≈ 0.00507 µM)
3 | COc1ccc(/C=C\c2cc(OC)c(OC)c(OC)c2)cc1N | 2600 | 0.00068 (≈ 0.00216 µM) | 0.00096 (≈ 0.00304 µM)
4 | COc1ccc(/C=C/c2cc(F)c(F)c(F)c2)c(N)c1 |  | > 5 | > 5
5 | COc1ccc(/C=C\c2cc(F)c(F)c(F)c2)c(N)c1 |  | > 5 | 4.3 (≈ 15.4 µM)
6 | COc1ccc(/C=C\c2cc(F)c(F)c(F)c2)c([N+](=O)[O-])c1 |  | > 5 | > 5
7 | COc1ccc(/C=C\c2cc(F)c(F)c(F)c2)cc1[N+](=O)[O-] | > 40000 | > 5 | > 5
8 | COc1ccc(/C=C/c2cc(F)c(F)c(F)c2)c([N+](=O)[O-])c1 |  | > 5 | > 5
9 | COc1ccc(/C=C/c2cc(F)c(F)c(F)c2)cc1[N+](=O)[O-] | > 40000 | > 5 | > 5
10 | COc1ccc(/C=C/c2cc(F)c(F)c(F)c2)cc1N | > 40000 | > 5 | > 5
11 | COc1ccc(/C=C\c2cc(F)c(F)c(F)c2)cc1N | 2900 | 0.11 (≈ 0.394 µM) | 0.072 (≈ 0.258 µM)
12 | COc1ccc(/C=C\c2cc(OC)c(OC)c(OC)c2)cc1O [COMBRETASTATIN A4] |  | 0.0006 (≈ 0.0019 µM) | 0.0008 (≈ 0.00253 µM)
